Source: ChEMBL document CHEMBL4396903, “Chain-Shortened Myostatin Inhibitory Peptides Improve Grip Strength in Mice” (ACS Med Chem Lett, 2019)
Active and inactive are the calls of the source. The rule behind the calls is not given here. Square brackets hold non-standard residues; d marks the D form. Peptide text beside a SMILES is read from it. * marks the point of attachment. Acetyl(2-naphthyloxy) = O=C(COc1ccc2ccccc2c1)*; Chg = N[C@H](C(=O)O)C1CCCCC1

Experiments:
Mus musculus [1] = assay: In vivo induction of muscular hypertrophy in mdx mouse assessed as hind limb strength at 30 nmol, im administered on 0 and 14 day and measured on day 42 by grip strength meter method (reference value: 4.41 +/- 0.31 Kg); format: functional
Mus musculus [2] = assay: In vivo induction of muscular hypertrophy in mdx mouse assessed as increase in weight of TA muscles at 30 nmol, im administered on 0 and 14 day and measured on day 42 by relative to control; format: functional
Mus musculus [3] = assay: In vivo induction of muscular hypertrophy in mdx mouse assessed as increase in muscle function at 30 nmol, im administered on 0 and 14 day and measured on day 42 by grip strength meter method relative to control; format: functional
[4] = target: Growth/differentiation factor 8 (Homo sapiens) (UniProt O14793); assay: Inhibition of myostatin (unknown origin) expressed in HEK293 cells at 0.3 uM incubated for 4 hrs by dual luciferase reporter gene assay; format: cell-based
Procedure, shortened: (§1)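 Luciferase reporter assay of myostatin inhibition in HEK293 cells. Peptides were prepared as 3 mM DMSO stocks, then tested at a single final concentration (10, 3 or 0.3 μM). Results are given as mean ± SD (n = 3).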

Mus musculus [5] = assay: In vivo induction of muscular hypertrophy in im dosed C57BL/6 mouse assessed as increase in gastrocnemius muscle fiber size administered on 0 and 14 day and measured on day 42 by hematoxylin and eosin staining based assay; format: functional, organism-based
[6] = target: Growth/differentiation factor 8 (Homo sapiens) (UniProt O14793); assay: Inhibition of myostatin (unknown origin) expressed in HEK293 cells at 10 uM incubated for 4 hrs by dual luciferase reporter gene assay; format: cell-based; procedure, shortened: as §1
Mus musculus [7] = assay: In vivo induction of muscular hypertrophy in im dosed mdx mouse assessed as increase in gastrocnemius muscle fiber size administered on 0 and 14 day and measured on day 42 by hematoxylin and eosin staining based assay; format: functional, organism-based
Procedure, shortened: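 Male mdx mice aged 5 weeks received intramuscular injections, with saline-injected controls. Gastrocnemius fiber size was assessed histologically by hematoxylin and eosin staining.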

Growth/differentiation factor 8 (Homo sapiens), sequence (O14793 267-375 limits assumed): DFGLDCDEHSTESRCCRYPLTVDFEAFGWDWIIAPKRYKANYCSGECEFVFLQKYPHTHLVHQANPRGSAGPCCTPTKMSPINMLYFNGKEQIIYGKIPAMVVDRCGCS

| inhibition [4] | inhibition [6] | Compound | also measured |
| --- | --- | --- | --- |
| – | – | CC[C@H](C)[C@H](NC(=O)[C@H](CCC(N)=O)NC(=O)[C@@H](NC(=O)[C@H](CCCCN)NC(=O)[C@@H](NC(=O)[C@@H](Cc1c[nH]c2ccccc12)NC(=O)[C@H](CCCNC(=N)N)NC(=O)[C@@H](NC(=O)[C@H](Cc1ccc(O)cc1)NC(=O)[C@@H](N)Cc1c[nH]c2ccccc12)[C@@H](C)CC)[C@@H](C)CC)C1CCCCC1)C(=O)N[C@@H](Cc1c[nH]c2ccccc12)C(=O)N[C@@H](CO)C(=O)N[C@@H](CCCCN)C(=O)N[C@H](C(=O)N[C@@H](CCCNC(=N)N)C(=O)N[C@@H](CC(C)C)C(N)=O)C1CCCCC1 | Activity (Mus musculus [1]): 5.92 kg/kg; Activity (Mus musculus [2]): 114%; Activity (Mus musculus [3]): 130% |
| Active | – | CC[C@H](C)[C@H](NC(=O)[C@H](CCC(N)=O)NC(=O)[C@@H](NC(=O)[C@H](CCCCN)NC(=O)[C@@H](NC(=O)[C@H](Cc1c[nH]c2ccccc12)NC(=O)[C@H](CCCNC(=N)N)NC(=O)[C@@H](NC(=O)[C@H](Cc1ccc(O)cc1)NC(=O)[C@@H](N)Cc1c[nH]c2ccccc12)[C@@H](C)CC)[C@@H](C)CC)C1CCCCC1)C(=O)N[C@@H](Cc1c[nH]c2ccccc12)C(=O)N[C@@H](CO)C(=O)N[C@@H](CCCCN)C(=O)N[C@H](C(=O)N[C@@H](CCCNC(=N)N)C(=O)N[C@@H](CC(C)C)C(N)=O)C1CCCCC1 | – |
| Active | – | CC[C@H](C)[C@H](NC(=O)[C@H](CCC(N)=O)NC(=O)[C@@H](NC(=O)[C@H](CCCCN)NC(=O)[C@@H](NC(=O)[C@H](Cc1c[nH]c2ccccc12)NC(=O)[C@H](CCCNC(=N)N)NC(=O)[C@@H](NC(=O)[C@H](Cc1ccc(O)cc1)NC(=O)[C@@H](N)Cc1c[nH]c2ccccc12)[C@@H](C)CC)[C@@H](C)CC)[C@@H](C)CC)C(=O)N[C@@H](Cc1c[nH]c2ccccc12)C(=O)N[C@@H](CO)C(=O)N[C@@H](CCCCN)C(=O)N[C@H](C(=O)N[C@@H](CCCNC(=N)N)C(=O)N[C@@H](CC(C)C)C(N)=O)C1CCCCC1 (H-WYIRWIKIQIWSK[Chg]RL-NH2) | – |
| Active | – | CC[C@H](C)[C@H](NC(=O)[C@H](CCC(N)=O)NC(=O)[C@@H](NC(=O)[C@H](CCCCN)NC(=O)[C@@H](NC(=O)[C@H](Cc1c[nH]c2ccccc12)NC(=O)[C@H](CCCNC(=N)N)NC(=O)[C@@H](NC(=O)[C@H](Cc1ccc(O)cc1)NC(=O)[C@@H](N)Cc1c[nH]c2ccccc12)[C@@H](C)CC)[C@@H](C)CC)C1CCCCC1)C(=O)N[C@@H](Cc1c[nH]c2ccccc12)C(=O)N[C@@H](CO)C(=O)N[C@@H](CCCCN)C(=O)N[C@@H](CC(C)C)C(=O)N[C@@H](CCCNC(=N)N)C(=O)N[C@@H](CC(C)C)C(N)=O (H-WYIRWIK[Chg]QIWSKLRL-NH2) | – |
| – | – | CC[C@H](C)[C@H](NC(=O)[C@H](CCCNC(=N)N)NC(=O)[C@H](CO)NC(=O)[C@H](Cc1ccc(O)cc1)NC(=O)[C@H](CCCNC(=N)N)NC(=O)[C@@H](NC(=O)[C@H](CC(N)=O)NC(=O)[C@H](CCC(N)=O)NC(=O)[C@H](CCCNC(=N)N)NC(=O)COc1ccc2ccccc2c1)[C@@H](C)O)C(=O)N[C@@H](CCC(=O)O)C(=O)N[C@@H](Cc1c[nH]c2ccccc12)C(=O)N[C@H](C(=O)N[C@@H](CCCCN)C(=O)N[C@H](C(=O)N[C@@H](CCC(N)=O)C(=O)N[C@H](C(=O)N[C@H](C(=O)N[C@@H](CO)C(=O)N[C@@H](CCCCN)C(=O)N[C@@H](CC(C)C)C(=O)N[C@@H](CCCNC(=N)N)C(=O)N[C@@H](CC(C)C)C(N)=O)[C@@H](C)CC)[C@@H](C)CC)[C@@H](C)CC)[C@@H](C)CC ({Acetyl(2-naphthyloxy)}-RQNTRYSRIEWIKIQIISKLRL-NH2) | Activity (Mus musculus [5]): Active |
| – | inactive | H-SRIEAIKIQILSKLRL-NH2 | – |
| – | Active | H-SRIEWIKIQIISKLRL-NH2 | – |
| – | Active | H-SRIEWIKIQIWSKLRL-NH2 | – |
| Active | – | H-WYFRWIKIQIWSKLRL-NH2 | – |
| – | Active | H-WYIEAIKIQILSKLRL-NH2 | – |
| Active | – | H-WYIRWIKIQFWSKLRL-NH2 | – |
| Active | – | H-WYIRWIKIQIWSKLRL-NH2 | Activity (Mus musculus [7]): Active; Activity (Mus musculus [5]): Active |
